Reference: ChEMBL document CHEMBL4765456, “Discovery of novel liver X receptor inverse agonists as lipogenesis inhibitors” (Eur J Med Chem, 2020)
The source made the active and inactive calls. The rule behind the calls is not given here.

Experiments:
Format in all cases: cell-based
[1] = target: T1, Oxysterols receptor LXR-beta (Homo sapiens) (UniProt P55055); assay: Agonist activity at human LXRbeta transfected in human HEK293T cells co-transfected with pSG5 and pGL3/(DR-4)-c-fos-FF-luc/pCMV/Renilla-luc assessed as receptor transactivation at 10 uM incubated for 20 hrs by dual luciferase reporter gene assay; conditions: filed as agonist
T1 sequence (whole entry): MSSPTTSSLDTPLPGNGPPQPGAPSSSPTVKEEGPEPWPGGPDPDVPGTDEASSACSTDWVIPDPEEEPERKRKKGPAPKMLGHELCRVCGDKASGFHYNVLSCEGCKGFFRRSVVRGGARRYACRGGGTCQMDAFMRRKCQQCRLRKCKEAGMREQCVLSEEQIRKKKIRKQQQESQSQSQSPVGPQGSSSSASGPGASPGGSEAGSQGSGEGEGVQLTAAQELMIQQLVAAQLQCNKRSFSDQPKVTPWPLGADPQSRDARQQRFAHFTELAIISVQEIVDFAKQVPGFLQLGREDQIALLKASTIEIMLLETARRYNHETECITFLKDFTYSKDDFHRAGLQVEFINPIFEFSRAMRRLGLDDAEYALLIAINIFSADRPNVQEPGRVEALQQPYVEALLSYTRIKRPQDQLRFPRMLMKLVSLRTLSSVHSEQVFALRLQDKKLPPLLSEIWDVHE
Summary of the method: (§1)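 HEK293T cells seeded at 2 × 10^4 per well for 24 h, then transfected with pGL3/(DR-4)-c-fos-FF-luc, pCMV/Renilla-luc, pSG5/hRXRa and pSG5/hLXRa or pSG5/hLXRb. Compound added 5 h post-transfection and left 20 h. Firefly and Renilla luciferase read by dual-luciferase assay. Means ± SD from three independent experiments.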

[2] = target: T1, Oxysterols receptor LXR-beta (Homo sapiens); assay: (§2) Inverse agonist activity at human LXRbeta transfected in human HEK293T cells co-transfected with pSG5 and pGL3/(DR-4)-c-fos-FF-luc/pCMV/Renilla-luc assessed as receptor transactivation incubated for 20 hrs by dual luciferase reporter gene assay
[3] = target: T2, Oxysterols receptor LXR-alpha (Homo sapiens) (UniProt Q13133); assay: Agonist activity at human LXRalpha transfected in human HEK293T cells co-transfected with pSG5 and pGL3/(DR-4)-c-fos-FF-luc/pCMV/Renilla-luc assessed as receptor transactivation at 10 uM incubated for 20 hrs by dual luciferase reporter gene assay; conditions: filed as agonist; summary of the method: as §1
T2 sequence (whole entry): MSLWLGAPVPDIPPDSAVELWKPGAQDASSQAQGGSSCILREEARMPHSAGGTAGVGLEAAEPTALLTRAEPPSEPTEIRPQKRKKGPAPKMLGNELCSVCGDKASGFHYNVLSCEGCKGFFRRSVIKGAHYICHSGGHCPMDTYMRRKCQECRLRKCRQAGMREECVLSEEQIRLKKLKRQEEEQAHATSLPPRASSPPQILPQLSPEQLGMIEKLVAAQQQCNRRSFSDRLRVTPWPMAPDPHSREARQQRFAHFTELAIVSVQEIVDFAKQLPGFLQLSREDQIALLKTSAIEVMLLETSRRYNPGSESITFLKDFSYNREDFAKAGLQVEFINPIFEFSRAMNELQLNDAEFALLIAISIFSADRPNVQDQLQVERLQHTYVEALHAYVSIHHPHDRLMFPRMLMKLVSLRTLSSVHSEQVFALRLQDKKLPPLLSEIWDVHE

[4] = target: T3, Oxysterols receptor LXR-alpha (Homo sapiens, UniProt Q13133); assay: Inverse agonist activity at human LXRalpha transfected in human HEK293T cells co-transfected with pSG5 and pGL3/(DR-4)-c-fos-FF-luc/pCMV/Renilla-luc assessed as receptor transactivation incubated for 20 hrs by dual luciferase reporter gene assay
T3 sequence (Q13133 whole entry): T2 sequence (whole entry)

[5] = target: T4, Oxysterols receptor LXR-beta (Homo sapiens, UniProt P55055); assay: as §2
T4 sequence (P55055 whole entry): T1 sequence (whole entry)

[6] = tested on: HEK-293T; assay: Cytotoxicity against human HEK293T cells assessed as reduction in cell viability upto 10 uM incubated for 48 hrs by MTT assay
Summary of the method: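 Cells kept in DMEM with 10% FBS and 1% penicillin/streptomycin at 37 °C, 5% CO2. HEK293T seeded at 5 × 10^3 per well for 24 h, then exposed to compound for 48 h. Viability read by MTT. Means ± SD of three independent experiments.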

[7] = tested on: HepG2; assay: Cytotoxicity against human HepG2 cells assessed as reduction in cell viability at 10 uM incubated for 48 hrs by MTT assay; conditions: hepg2, 48 h
Summary of the method: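 HepG2 grown in DMEM with 10% FBS at 37 °C, 5% CO2. Seeded at 1 × 10^5 per well for 24 h, treated 48 h, viability by MTT assay. Means ± SD from three independent experiments.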

[8] = tested on: 3T3-L1; assay: Cytotoxicity against mouse 3T3-L1 cells assessed as reduction in cell viability at 10 uM incubated for 48 hrs by MTT assay; conditions: 3t3-l1, 48 h
Summary of the method: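 Mouse 3T3-L1 cells in DMEM with 10% FBS, 1% penicillin/streptomycin, at 37 °C, 5% CO2. Plated at 2 × 10^3 per well for 24 h, then compound for 48 h. MTT read-out of viability. Means ± SD, three independent experiments.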

Row | Activity [1] | Activity [2] | Activity [3] | Compound | also measured
1 | Active | inactive | Active | COC(=O)c1ccc(N2C(=O)[C@@]3(CCN(C(=O)OC(C)(C)C)[C@H]3C(C)C)c3ccccc32)cc1S(C)(=O)=O | 
2 | Active | inactive | Active | CC(C)[C@@H]1N(C(=O)OC(C)(C)C)CC[C@@]12C(=O)N(c1ccc(CO)c(S(C)(=O)=O)c1)c1ccccc12 | 
3 |  | inactive |  | CC(C)[C@@H]1N(C(=O)OC(C)(C)C)CC[C@@]12C(=O)N(CCCC#N)c1ccccc12 | 
4 |  | inactive |  | CC(C)[C@@H]1N(C(=O)OC(C)(C)C)CC[C@@]12C(=O)N(c1ccc(CO)cc1)c1ccccc12 | 
5 |  | inactive |  | CC(C)[C@@H]1N(C(=O)OC(C)(C)C)CC[C@@]12C(=O)N(CCCCl)c1ccccc12 | 
6 |  | inactive |  | COC(=O)c1ccc(N2C(=O)[C@@]3(CCN(C(=O)OC(C)(C)C)[C@H]3C(C)C)c3ccccc32)cc1 | 
7 |  | inactive |  | CC(C)[C@@H]1N(C(=O)OC(C)(C)C)CC[C@@]12C(=O)N(CCCC(=O)O)c1ccccc12 | 

Continued, compound first:

Row | Compound | Activity [1] | Activity [2] | Activity [3] | also measured
8 | CC(C)[C@@H]1N(C(=O)OC(C)(C)C)CC[C@@]12C(=O)N(c1cccc(-c3ccc(CO)cc3)c1)c1ccccc12 |  |  |  | IC50 [4]: Not Active
9 | CC(C)[C@@H]1N(C(=O)CC(C)(C)C)CC[C@@]12C(=O)N(c1cccc(-c3ccc(C(=O)N(C)C)c(Cl)c3)c1)c1ccccc12 | Active | inactive | Active | 
10 | CC(C)[C@@H]1N(C(=O)OC(C)(C)C)CC[C@@]12C(=O)N(c1cccc(-c3ccc4ccn(C)c4c3)c1)c1ccccc12 |  |  |  | IC50 [5]: > 20 µM; IC50 [4]: Not Active
11 | CC(C)[C@@H]1N(C(=O)OC(C)(C)C)CC[C@@]12C(=O)N(c1cccc(-c3ccc(C(=O)O)c(S(C)(=O)=O)c3)c1)c1ccccc12 |  |  |  | IC50 [4]: Not Active
12 | CC(C)[C@@H]1N(C(=O)C(C)(C)C)CC[C@@]12C(=O)N(c1cccc(-c3ccc(C(=O)N(C)C)c(Cl)c3)c1)c1ccccc12 | Active | inactive | Active | 
13 | CC(C)[C@H]1N(C(=O)OC(C)(C)C)CC[C@]12C(=O)N(c1cccc(-c3ccc(CO)c(S(C)(=O)=O)c3)c1)c1ccccc12 |  |  |  | Activity [6]: Non-Toxic; Activity [7]: Non-Toxic; Activity [8]: Non-Toxic
14 | CC(C)[C@@H]1N(C(=O)OC(C)(C)C)CC[C@@]12C(=O)N(c1cccc(-c3ccc(CO)c(Cl)c3)c1)c1ccccc12 |  |  |  | IC50 [4]: Not Active
15 | CC(C)[C@@H]1N(C(=O)OC(C)(C)C)CC[C@@]12C(=O)N(c1cccc(-c3ccc(C(=O)N(C)C)c(Cl)c3)c1)c1ccccc12 | Active | inactive | Active | 
